This is a sample that favours compounds with a hit; in the whole collection about 2.4% have one here.
SR-BI DiI-HDL act: enhances SR-BI lipid uptake from DiI-HDL | CHO ldlA[mSR-BI] cells, DiI-HDL uptake fluorescence, 3 h; 100 = double the neutral-control signal | activation, % at 12.5 µM | actives 0.096% (n = 320,000) | AID 504775;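 active means mean replicate activation of at least 60% and every replicate at or above 60%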;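 further: 0% = median plate neutral-control signal and 100% = twice that signal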
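Test system: SR-BI-overexpressing, LDLR-lacking CHO cells. Measured by: DiI fluorescence, bottom read. Medium: Ham's F12 with 0.5% BSA, HEPES 25 mM, pH 7.4. Timing: 3 h uptake period with compound, 37 °C.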
m5-HT2A agonist: agonists of mouse serotonin 5-HT2A receptor (HTR2A) | P35363 | CHO-K1 mHTR2A beta-arrestin complementation, luminescence; percent of 30 µM serotonin response | activation, % at 7.6 µM | actives 0.66% (n = 360,000) | AID 624169;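 active means activation above a run cutoff, the mean activation of all tested compounds plus 3 SD, cut at about 14% in these data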;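 further: 0% = plate median of compound wells and 100% = 30 µM serotonin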
Target sequence (P35363 whole entry, looked up): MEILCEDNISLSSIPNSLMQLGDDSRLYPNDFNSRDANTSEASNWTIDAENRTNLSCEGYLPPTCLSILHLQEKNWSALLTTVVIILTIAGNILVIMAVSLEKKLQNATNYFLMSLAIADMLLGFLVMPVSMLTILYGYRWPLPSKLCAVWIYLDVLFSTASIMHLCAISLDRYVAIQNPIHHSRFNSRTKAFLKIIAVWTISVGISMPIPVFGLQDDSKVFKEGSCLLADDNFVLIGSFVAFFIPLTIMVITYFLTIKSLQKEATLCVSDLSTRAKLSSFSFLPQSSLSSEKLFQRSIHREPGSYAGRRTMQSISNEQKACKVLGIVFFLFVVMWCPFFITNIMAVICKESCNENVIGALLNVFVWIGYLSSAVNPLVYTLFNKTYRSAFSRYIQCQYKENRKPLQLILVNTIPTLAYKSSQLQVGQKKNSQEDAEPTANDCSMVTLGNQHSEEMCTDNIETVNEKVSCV
Calb FLC: affects C. albicans growth with fluconazole. C. albicans CaCi-2 + fluconazole, Alamar Blue growth, 48 h. growth inhibition, % (concentration not given with the values). actives 0.57% (n = 300,000). AID 1979;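 active means growth inhibition above about 58% in most replicates, limit read from the data, passing the limit was not always enough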;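 further: all wells also contain fluconazole at 8 µg/ml as a sub-toxic cotreatment; 0% = median of DMSO wells and 100% = median of geldanamycin control wells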
Ins promoter up: MIN6 insulin promoter up-regulation; MIN6 insulin promoter-GFP reporter, high-content imaging; active compounds read high; z-score at 5 µM; actives 0.3% (n = 190,000);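 active means z-score above 3 at 5 µM with at least 500 cells counted in the well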
MIN6 prolif: induces beta-cell replication in MIN6 cells; MIN6 cells proliferation, ATPlite luminescence, 48 h; cells starved in 0.2% serum; 100% = growth in 10% serum; proliferation, % at 10 µM; actives 0.29% (n = 330,000); AID 2380;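 active means compounds whose signal lies at least 3.5 SD above the mean of all wells on their plate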;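 further: 0% = DMSO-treated cells in low-serum medium and 100% = 10% serum control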
SR-BI DiI inh: mouse SR-BI HDL lipid transfer inhibition; Q61009; ldlA[mSR-BI] CHO cells, DiI-HDL uptake fluorescence, 3 h; inhibition, % at 12.5 µM; actives 0.96% (n = 320,000); AID 488896;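 active means mean replicate inhibition of at least 70% and a set share of replicates each scoring 70 or more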;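 further: 0% = median of neutral control wells and 100% = median of positive control wells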
An asterisk follows results filed as active; . = not tested or not shown.

SMILES	SR-BI DiI-HDL act	m5-HT2A agonist	Calb FLC	Ins promoter up	MIN6 prolif	SR-BI DiI inh
CC1CCC(NC(=O)CCN2C(=O)C3C4C=CC(C4)C3C2=O)CC1 (configuration not stated)	18	-3	-11	.	1	-18
COc1ccc(OC)c(NC(=O)Nc2nnc(COCCO)s2)c1	.	12	.	.	.	.
CN(Cc1ccccc1)C(=O)c1cccc(NC(=O)Cc2ccc(NC(=O)C3CCCN(C(=O)C4CCCCC4)C3)cc2)c1 (configuration not stated)	-75	-5	.	.	.	75*
COCCN=c1scc(-c2cccs2)n1/N=C/c1ccc(O)c(O)c1O	-69	2	20	-3.7	-4	69
Cc1ccc(C(=O)Nc2cc(Cl)ccc2N2CCCCC2)s1	-77	0	11	-0.27	-2	77*
C[C@H]1CN([C@@H](C)CO)C(=O)Cc2cc(NC(=O)CCC(F)(F)F)ccc2O[C@H]1CN(C)Cc1ccc(-c2ccccc2)cc1	154*	6	.	.	-6	-154
COc1ccc(S(=O)(=O)N2CCCOC2CNC(=O)C(=O)NCCCn2ccnc2)cc1OC (configuration not stated)	71*	-4	-1	-1.3	-2	-71
COc1ccc(Cn2cc3c(-c4ccc(F)cc4)nnc-3c3cc(OC)c(OC)cc32)cc1	19	-6	.	-0.07	-6	-19
CC[n+]1c(C)sc2cc(C)ccc21	7	-3	-16	1.4	-6	8
S=C(NCCCN1CCOCC1)N(Cc1ccccc1)Cc1ccccc1	-12	-3	0	.	1	12
O=S(=O)(c1ccc(NC(=S)N/N=C/c2ccc(O)c(O)c2)cc1)N1CCOCC1	-8	-6	-9	1.2	-3	8
NNC(=O)c1ccc(NS(=O)(=O)c2ccc(Br)cc2)cc1	.	.	9	-0.59	-1	.
COc1ccc(-c2cc(C(=O)N3CCCCCC3)c3ccccc3n2)cc1	-75	-1	.	.	-2	75*
COc1cccc(/C=N/NC(=O)c2nc(-c3ccccc3)cc(-c3ccccc3)n2)c1	-81	-5	0	0.54	-4	81*
